Measured values collected from several papers.
Target: Aurora kinase B (AURKB, Homo sapiens, UniProt Q96GD4)

SMILES	read-out	method	concentration	remaining binding [%]
CN(C)c1nccc(-c2cnc3ncccn23)n1	binding		1 µM	76
COc1ncc2cc3ccccc3nc2c1C#N	cell-free assay	competition with immobilised ligand	5 µM	94
CNC(=O)Nc1ccc2c(c1)CC[C@@]21OC(=O)N(CC(=O)N(Cc2ccc(F)cc2)[C@@H](C)C(F)(F)F)C1=O	cell-free assay	competition with immobilised ligand	1 µM	86
FC(F)(F)Oc1cccc(-c2cnc3ccc(-c4ccncc4)nn23)c1	cell-free assay	competition with immobilised ligand	5 µM	73
CN(c1nccc(-c2cnn3ncccc23)n1)C1CC1	binding		1 µM	100
O=C(Nc1c[nH]nc1C(=O)NC1CCNCC1)c1cc(F)cc(F)c1	binding	competition with immobilised ligand	1 µM	78
CCC(=O)N[C@H]1CC[C@@H](C(=O)N(C)c2ccc(-c3nc4ccccc4o3)cc2)C1	cell-free assay	competition with immobilised ligand	1 µM	83
Nc1ncc2c(n1)-c1c([nH]c3ccc(C#CC4CC4)cc13)CCCC2	binding	competition with immobilised ligand	1 µM	43
O=C(c1ccc(Nc2nccc(-c3cc4ccccc4s3)n2)cc1)N1CCC(N2CCCC2)CC1	binding	competition with immobilised ligand	1 µM	63
CC(C)(C)c1ccc(-c2nc(CBr)nn2-c2cccc(O)c2)cc1	cell-free assay	competition with immobilised ligand	10 µM	69
O=C(NCCCN1CCOCC1)c1ccc(Nc2ncc(Cl)c(-c3ccc(Cl)s3)n2)cc1	binding	competition with immobilised ligand	1 µM	15
C[C@@H](c1ccc(-n2cnc3c(N)ncnc32)cc1)N1CCc2nn(C)c(Cc3ccccc3)c2C1=O	binding	competition with immobilised ligand	0.1 µM	65
CSc1cccnc1N1CCN(Cc2nc3ccccc3[nH]2)CC1	cell-free assay	competition with immobilised ligand	1 µM	67
CN(C)c1ncc(F)c(-c2cnn3ncccc23)n1	binding		1 µM	77
CNC(=O)[C@@H]1CC[C@@H](n2c(-c3ccc4cnccc4c3)nc3ccc(C(=O)NCc4cccc(C(N)=O)c4)cc32)C1	binding	competition with immobilised ligand	1 µM	95
N[C@@H]1CCN(c2nccc(-c3cnn4ncccc34)n2)C1	binding		1 µM	99
CN([C@@H]1CCc2c(CC(=O)O)c3ccccc3n2C1)S(=O)(=O)c1ccc(F)cc1	cell-free assay	competition with immobilised ligand	1 µM	91
C[C@@H]1CN(c2ccc3ncc(-c4ccc5[nH]nc(C6CC6)c5c4)n3n2)C[C@H](C)O1	binding	competition with immobilised ligand	50 nM	100
CC1=C(C#N)[C@@H](c2ccc3[nH]nc(C)c3c2)C(C#N)=C(c2ccc(Cl)cc2)N1	cell-free assay	competition with immobilised ligand	1 µM	82.9
COc1cc(C(=O)N2CCC(N3CCN(C)CC3)CC2)ccc1Nc1ncc2c(n1)N(C)c1ccccc1C(=O)N2C	binding	competition with immobilised ligand	10 µM	38
CN([C@@H]1CCc2c(CC(=O)O)c3cc(S(C)(=O)=O)ccc3n2C1)S(=O)(=O)c1ccc(F)cc1	cell-free assay	competition with immobilised ligand	1 µM	83
O=C(NCCCN1CCOCC1)c1ccc(Nc2nccc(-c3cc4ccccc4s3)n2)cc1	binding	competition with immobilised ligand	1 µM	48
